Test results from ChEMBL document CHEMBL4145530, “Design, synthesis and pharmacological evaluation of N-benzyl-piperidinyl-aryl-acylhydrazone derivatives as donepezil hybrids: Discovery of novel multi-target anti-alzheimer prototype drug candidates” (Eur J Med Chem, 2018).
The source made the active and inactive calls. The rule behind the calls is not given here.

How the values were obtained:
Mus musculus [1] = assay: (§1) Proinflammatory activity in C57Bl/6 mouse model of amyloid beta (1 to 42) oligomer-induced neuroinflammation assessed as induction of microgliosis in CA1 region of contralateral hippocampus at 100 mg/kg, ip pretreated for 1.5 hrs followed by amyloid beta (1 to 42) oligomer addition and measured after 7 days by Iba-1 staining based assay; format: organism-based; conditions: in vivo, 168 h
Method in brief: (§2)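 Male C57Bl/6 mice (25–30 g) got 100 mg/kg i.p. or vehicle 1.5 h before a unilateral right-hippocampal injection of Aβ1-42 oligomers (400 pmol/0.5 µL) or PBS. The oligomers were made by diluting the DMSO stock into PBS at 40 µM and holding at 4 °C for 48 h. After 7 days, brain sections were stained for Iba-1 (antigen retrieval, fluorescent secondary) and five CA1 images per hippocampus were taken; pixel density was read, n=10.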

Mus musculus [2] = assay: as §1, with “Anti-inflammatory” for “Proinflammatory”, “inhibition” for “induction”, “ipsilateral” for “contralateral”; format: functional, organism-based; method in brief: as §2
Mus musculus [3] = assay: Antinociceptive activity in formalin-induced Swiss mouse model of hyperalgesia assessed as time spent licking the injected paw in early phase at 100 mM/kg, po pretreated for 1 hr followed by formalin injection and measured up to 5 mins (reference value: 74 +/- 7.7 secs); format: functional
Mus musculus [4] = assay: as §1, with “Toxicity” for “Proinflammatory activity”, “neurodegeneration” for “microgliosis”, “Fluoro-Jade C” for “Iba-1”, “based fluorescence microscopic” for “based”; format: organism-based; conditions: in vivo, 168 h
Method in brief: (§3)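 C57Bl/6 male mice were dosed i.p. at 100 mg/kg 1.5 h before stereotactic right intrahippocampal Aβ1-42 oligomer injection (400 pmol/0.5 µL), with PBS as control. After 7 days, hippocampal sections were stained with Fluoro-Jade C (0.0001%) after NaOH/ethanol and permanganate steps. Five CA1 images per hippocampus were imaged under fluorescence and pixel intensity quantified, n=10.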

[5] = target: Cholinesterase (Equus caballus) (UniProt P81908); assay: (§4) Inhibition of […] preincubated for 10 mins followed by substrate addition by Ellman's method
Sequence of Cholinesterase (Equus caballus) (P81908 whole entry): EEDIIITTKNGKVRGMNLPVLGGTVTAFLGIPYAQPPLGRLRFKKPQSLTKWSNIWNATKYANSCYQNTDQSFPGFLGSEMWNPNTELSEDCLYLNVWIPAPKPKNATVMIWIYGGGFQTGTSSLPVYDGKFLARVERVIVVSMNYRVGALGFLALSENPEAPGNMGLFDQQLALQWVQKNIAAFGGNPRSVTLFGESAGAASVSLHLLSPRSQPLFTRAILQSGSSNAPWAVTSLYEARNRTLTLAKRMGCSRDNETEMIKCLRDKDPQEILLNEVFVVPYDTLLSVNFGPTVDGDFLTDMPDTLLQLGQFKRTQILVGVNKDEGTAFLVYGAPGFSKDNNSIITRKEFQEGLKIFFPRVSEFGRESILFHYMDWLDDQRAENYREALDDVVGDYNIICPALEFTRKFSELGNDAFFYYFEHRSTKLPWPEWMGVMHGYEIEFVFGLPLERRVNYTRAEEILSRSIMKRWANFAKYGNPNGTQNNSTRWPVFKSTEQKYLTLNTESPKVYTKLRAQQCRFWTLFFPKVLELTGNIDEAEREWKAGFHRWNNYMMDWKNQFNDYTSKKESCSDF

Cholinesterase = Cholinesterase (Equus caballus, UniProt P81908); assay: as §4
Sequence of Cholinesterase (P81908 whole entry): as above

THP-1 = assay: Anti-inflammatory activity in human THP1 cells assessed as inhibition of LPS-induced IL-1beta production at 10 uM after 24 hrs by ELISA relative to control; format: functional; conditions: THP-1, 24 h
Method in brief: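 Human monocytic THP-1 cells (5×10^5 cells/mL) were given LPS 1 µg/mL with or without compound at 10 µM for 24 h. Cells were spun out at 500 × g and the medium kept at −80 °C. Secreted IL-1β and TNFα were measured with high-sensitivity ELISA. Three independent experiments.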

Mus musculus [6] = assay: Antinociceptive activity in formalin-induced Swiss mouse model of hyperalgesia assessed as time spent licking the injected paw in last phase at […], po pretreated for 1 hr followed by formalin injection and measured at 20 to 30 mins (reference value: 135.8 +/- 10.7 secs); format: functional
[7] = Cytotoxicity against human HepG2 cells assessed as cell viability at 20 to 40 uM after 6 hrs by trypan blue exclusion assay relative to control; format: cell-based; conditions: read-out: Activity
PBMC = assay: cells; format: ADME, cell-based; conditions: Homo sapiens, 6 h
[8] = Selectivity ratio of IC50 for equine serum BuChE to IC50 for electric eel AChE
Method in brief: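 Ellman kinetic assay with Electrophorus electricus AChE (acetylthiocholine) and equine serum BuChE (butyrylthiocholine iodide), […]. Enzyme was preincubated 10 min with DTNB and compound in 0.1 M sodium phosphate, pH 7.4 (final DMSO <0.2%), before substrate was added. A412 was read every 12 s for 5 min at rt to give maximum velocity. IC50 is the geometric mean of 2–3 curves, each 6 concentrations in triplicate. Selectivity is IC50 BuChE/IC50 AChE.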

SH-SY5Y = assay: Neuroprotection in human SH-SY5Y cells assessed as inhibition of amyloid beta (1 to 42) oligomer-induced early neurotoxic event by measuring decrease in MTT formazan exocytosis at 10 uM after 4 hrs by microscopic method; format: functional, cell-based
Method in brief: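 SH-SY5Y cells (3×10^4/well) were grown 24 h, then co-treated with compound and Aβ1-42 oligomers (10 µM) for 4 h at 37 °C. Medium was replaced by MTT in PBS for 2 h. Needle-like exocytosed formazan crystals on the cell surface were assessed by light microscopy. Three independent experiments.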

Mus musculus [9] = assay: Inhibition of serum COX2 level in Swiss mouse model of carragenan-induced paw edema at 100 mM/kg, po pretreated for 1 hr followed by carrageenan treatment measured after 3 hrs by ELISA; format: functional
Method in brief: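 Swiss mice (n=8) received compound (100 mM/kg) or vehicle orally 1 h before intraplantar carrageenan; indomethacin was the positive control. Three hours later, blood was drawn from the heart under chloral hydrate anaesthesia and serum was collected. COX-1 and COX-2 protein was measured by sandwich ELISA read at 450 nm and expressed as percent COX level.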

Mus musculus [10] = assay: Anti-inflammatory activity in po dosed Swiss mouse assessed as reduction in carrageenan-induced paw edema pretreated for 1 hr followed by carrageenan injection and measured after 1 to 5 hrs by plethysmometric method; format: functional; conditions: read-out: ID50 (the source's name)
Method in brief: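 Male Swiss mice (22–28 g) were fasted overnight and dosed orally with vehicle (2% DMSO in sterile saline), compound or indomethacin 1 h before intraplantar carrageenan. Groups (n=10) were matched on basal paw volume. Right hind paw volume was read by plethysmometer at 1, 3 and 5 h and expressed as change from basal.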

Mus musculus [11] = assay: as §1, with “Toxicity” for “Proinflammatory activity”, “neurodegeneration” for “microgliosis”, “ipsilateral” for “contralateral”, “Fluoro-Jade C” for “Iba-1”, “based fluorescence microscopic” for “based”; format: organism-based; conditions: in vivo, 168 h; method in brief: as §3

Structure (SMILES) | Activity (Mus musculus [1]) | inhibition (Mus musculus [2]) | Time (Mus musculus [3]) [s] | Activity (Mus musculus [4]) | inhibition [5] | IC50 (Cholinesterase) [µM] | inhibition at 10 µM (THP-1) [%] | Time (Mus musculus [6]) [s] | viability at 6 h, 40 µM [7] [%] | IC50 (PBMC) [µM] | Ratio IC50 [8] | inhibition (SH-SY5Y) | inhibition (INH) (Mus musculus [9]) [%] | ED50 (Mus musculus [10]) [µmol/kg] | Activity (Mus musculus [11])
O=C(N/N=C/c1ccc(Cl)cc1)c1ccc(CN2CCCC(O)C2)cc1 (stereo not drawn) | Non-Toxic | Active | 14 | Non-Toxic | Dose-dependent effect | 48.2 | 29 | 62.88 | > 90 | > 100 | 1.9 | Active | 42 | 8.76 | 
O=C(N/N=C/c1ccc(F)cc1)c1ccc(CN2CCCC(O)C2)cc1 (stereo not drawn) | Non-Toxic | Active | 18.86 | Toxic | Dose-dependent effect | 39 | 31 | 24.17 | > 90 | > 100 | 4.5 |  | 25 | 4.66 | Toxic
